Hits are enriched below; roughly 1.6% of the tested compounds scored in any of these assays.
GALR2 agonist: GALR2 (human) receptor agonism. GALR2-expressing cells, agonist activation read-out. activation, % (test concentration not listed). 140,000 compounds, 0.48% hits. AID 803; in the data active means activation above about 5%, passing the limit was not always enough;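 further: 0% = vehicle buffer wells and 100% = reference agonist at full effect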
Target sequence (O43603 whole entry, looked up): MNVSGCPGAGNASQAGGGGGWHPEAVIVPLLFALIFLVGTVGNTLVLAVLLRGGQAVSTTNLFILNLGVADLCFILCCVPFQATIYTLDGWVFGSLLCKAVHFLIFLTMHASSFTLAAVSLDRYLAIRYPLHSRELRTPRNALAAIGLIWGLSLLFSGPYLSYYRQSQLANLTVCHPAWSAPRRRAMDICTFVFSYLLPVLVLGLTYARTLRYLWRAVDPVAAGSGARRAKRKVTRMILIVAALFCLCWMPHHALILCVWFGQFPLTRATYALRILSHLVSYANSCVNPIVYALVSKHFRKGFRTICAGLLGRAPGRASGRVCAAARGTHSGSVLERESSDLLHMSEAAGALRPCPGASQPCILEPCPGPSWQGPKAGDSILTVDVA
S1P2 ag: S1P2 (human) receptor agonism; O95136; S1P2-expressing cell line, agonist reporter read-out; activation, % at 4.5 µM; 97,000 compounds, 0.46% hits; in the data active means activation above about 16%;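 further: 0% = vehicle low control and 100% = maximal reference agonist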
GALR2 blocker: GALR2 (human) receptor antagonism; inhibition, % at 4 µM; GALR2-expressing cells, antagonist mode; 140,000 compounds, 0.39% hits; in the data active means inhibition above about 27%;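 further: cells stimulated with galanin 1-16 at roughly its EC80; 0% = agonist challenge control and 100% = basal control without agonist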
S1P2 antag: S1P2 (human) receptor antagonism; O95136; cell-based S1P2 antagonist assay, inhibition at 5 uM; 97,000 compounds, 0.21% hits; AID 736; inhibition, % at 5 µM; in the data active means inhibition above about 45%;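 further: CRE beta-lactamase reporter cells expressing human S1P2 stimulated with S1P; 0% = agonist at EC80 alone and 100% = agonist plus reference antagonist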
HIV Rev-RRE inh: HIV Rev-RRE protein-RNA interaction inhibition; Rev peptide-RRE RNA binding, FRET; P05866; 97,000 compounds, 0.79% hits; inhibition, % at 8 µM;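 active means inhibition above the screen-wide mean plus 3 SD, cut at about 35% in these data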;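 further: 0% = median DMSO wells and 100% = median Neomycin B control wells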
Target sequence (P05866 whole entry, looked up): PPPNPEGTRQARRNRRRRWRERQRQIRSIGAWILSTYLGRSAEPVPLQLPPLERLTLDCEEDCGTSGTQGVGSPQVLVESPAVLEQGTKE
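Material: labelled RRE RNA duplex and labelled Rev peptide / Buffer or medium: HEPES pH 7.5 salt buffer with EDTA / Compound dosing: single point, 8 µM final nominal compound concentration / Benchmarks: DMSO low control, neomycin B high control / Timing: 5 min preincubation and 15 min binding, 25 °C / Technique: FRET fluorescence readout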
GALR2 agon conf: GALR2 (human) agonism confirmed; AID 864; 460 compounds, 10% hits; activation, % at 5.6 µM; GALR2-expressing cells, agonist activation; shares compounds with GALR2 agonist; in the data active means activation above about 8.4%;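 further: 0% = buffer-only vehicle wells and 100% = full reference agonist response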
BLA act counter: activates beta-lactamase reporter in GALR2 agonist counterscreen; CHO NFAT-bla reporter, beta-lactamase FRET activation; AID 865; activation, % at 5.6 µM; 460 compounds, 10% hits; shares compounds with GALR2 agonist;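 active means activation above the screen-wide mean activation plus 3 SD, cut at about 8% in these data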;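 further: 0% = DMSO with PBS wells and 100% = thapsigargin positive control wells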
Numbers without * were called inactive; . = no result given; [ ] = another dose, or the depositor's remark.

SMILES	GALR2 agonist	S1P2 ag	GALR2 blocker	S1P2 antag	HIV Rev-RRE inh	GALR2 agon conf	BLA act counter
CCOC(=O)Cn1c(=NC(=O)c2cccs2)sc2cc(C(=O)OC)ccc21	13.8*	.	-1.4	.	.	-0.9	-2.1
COc1ccc(/C=C/C(=O)Nc2ccc(OC)nc2)cc1	-0.7	.	8.3	.	.	.	.
Cc1cccc(C)c1C(=NCCCN(C)C)c1ccccc1	-1.6	.	-9.7	.	.	.	.
CC(O)C(=O)NCCOCCOCCNC(=O)C(C)O (stereo unspecified)	-0.8	-4.5	0.7	0.9	2.3	.	.
Cc1cc(C(=O)CN2C(=O)NC3(CCCc4ccccc43)C2=O)c(C)n1Cc1ccccc1 (stereo unspecified)	-0.9	8.7	-0.1	-22.4	8.8	.	.
Oc1ccccc1/C=N/Nc1ccnc(SCc2ccccc2)n1	23.4*	.	2.8	.	.	3.9	0.3
CCOC(=O)/C(=C/c1ccc(N2CCC(c3ccccc3)=N2)cc1)C(C)=O	14.0*	.	8.6	.	.	3.9	10.9*
COc1ccc(-c2nnc(-c3ccc(OCC(C)C)cc3)o2)cc1	13.5*	-2.5	-4.1	0.4	0.1	-1.4	-2.2
CCCN1C(=O)/C(=C2\SC(N3CCCCC3)=NC2=O)c2ccccc21	59.1*	-4.9	2.2	-25.8	8.9	1.2	0.0
COc1cc(CNC2CCCC2)cc(Cl)c1OCc1ccccc1Cl	-0.4	-2.9	-10.9	-5.4	3.9	.	.
CCCCCCc1cc2cc(C(N)=O)c(=N)oc2cc1O	104.6*	38.8*	-28.6	-75.5	87.0*[fluorescence artefact?]	7.6	23.1*
CCC(C)/C(C)=N/NC(=O)c1ccc(CSc2nc3ccccc3s2)cc1 (stereo unspecified)	-0.6	.	4.2	.	.	.	.
COC(=O)CCS(=O)(=O)c1nc(-c2ccccc2)cc(C(F)(F)F)n1	10.8	-2.3	8.3	-10.6	2.5	0.0	1.6
COc1ccc(Nc2cc(C(=O)NCc3ccco3)c3ccccc3n2)cc1	9.7*	.	9.8	.	.	5.7	3.8
COc1ccc(-n2c(C)cc(-c3csc(NC(=O)c4ccc(S(=O)(=O)N(C)C)cc4)n3)c2C)cc1	-1.1	.	15.8	.	.	.	.
CCCCc1ccc(NS(=O)(=O)c2cccs2)cc1	-2.6	-5.0	-7.5	-8.4	16.8	.	.
Cc1c(C(=O)N/N=C/c2ccc(-c3ccccc3[N+](=O)[O-])o2)sc(N)c1C#N	16.1*	.	16.4	.	.	9.2*	11.5*
COC(=O)C1CCN(C(=O)COC(=O)Cn2cnnn2)CC1	159.5*	-3.0	-6.7	5.8	11.1	-0.8	0.1
CC1CCc2c(sc3nc(CN4CCN(S(=O)(=O)c5ccccc5[N+](=O)[O-])CC4)[nH]c(=O)c23)C1 (stereo unspecified)	-1.0	.	-29.2	.	.	.	.
O=c1[nH]c(=O)n(C2CCCCCC2)c(O)c1C=NCc1ccc(F)cc1	2.1	10.8	-14.3	-27.7	11.3	.	.
CCOC(=O)Nc1ccc2c(c1)N(C(=O)CCN1CCN3CCCC3C1)c1ccccc1CC2 (stereo unspecified)	-1.4	-3.9	21.1	2.1	1.1	.	.
Nc1nc(SCC(=O)Nc2ccccc2Sc2ccccc2)n[nH]1	-1.8	-5.3	-0.9	-12.1	0.8	.	.
CCn1c(=O)cc(OCC(=O)Nc2cccc(C)n2)c2ccccc21	119.8*	1.0	5.8	-8.4	1.8	-0.9	-1.2
O=C1CCCC(=O)C1=C1SCCS1	0.3	.	1.9	.	.	.	.
CC(C)N(C1=N/C(=C\c2ccco2)C(=O)N1c1ccccc1)C(C)C	8.7	14.2	3.9	-20.1	5.7	6.2	9.2*
O=C(CNC1CCCCCC1)c1cccs1	-1.1	.	-6.6	.	.	.	.
CCCCCCc1cc2cc(S(=O)(=O)c3ccc(F)c(Cl)c3)c(=O)oc2cc1O	19.3*	.	8.2	.	.	26.0*	50.5*
Cc1ccc(NC(=O)C2Cc3ccccc3CN2C(=O)c2ccccc2)cc1Cl (stereo unspecified)	-1.1	.	-6.1	.	.	.	.
CCOC(=O)C1=C(CSc2nc3c(cc2C#N)CCC3)OC(N)=C(C#N)C1c1ccccc1 (stereo unspecified)	-2.6	0.8	6.7	9.2	21.0	.	.
COc1ccc(-c2cnnn2-c2ccc(NC(=O)c3ccco3)cc2)cc1OC	20.4*	7.2	7.0	-33.3	5.6	0.4	-0.9

Screens (PubChem)
